pIC50: −log10 of the molar value.
Experiments:
[1] = Efflux ratio of apparent permeability from basolateral to apical side over apical to basolateral side in human Caco2 cells at 10 uM after 90 mins by LC-MS/MS analysis; format: ADME, cell-based, Caco-2; conditions: Caco-2
Outline: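 Caco-2 cells cultured 21 days on 24-well inserts, TEER >250 Ω·cm². Monolayers pre-incubated in HBSS pH 7.4 at 37 °C. Compound added to the donor side at 10 µM, 37 °C, 5% CO₂, 90 min, in the A-to-B and B-to-A directions. Donor and receiver levels measured by LC-MS/MS. Papp calculated from receiver amount, membrane area 0.7 cm², time and initial donor concentration. Efflux ratio = B–A/A–B.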

[2] = Apparent permeability from basolateral to apical side in human Caco2 cells at 10 uM after 90 mins by LC-MS/MS analysis; format: ADME, cell-based, Caco-2; conditions: Caco-2
[3] = Apparent permeability from apical to basolateral side in human Caco2 cells at 10 uM after 90 mins by LC-MS/MS analysis; format: ADME, cell-based, Caco-2; conditions: Caco-2
HL-60 = experiment: Cytotoxicity against human HL60 cells at 1 uM after 72 hrs by MTT assay; format: functional; conditions: HL-60, 72 h, read-out: GI
Outline: (§1)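 Cells plated at 2000–5000/well, attached overnight at 37 °C. DMSO stocks (100 mM) serially diluted in medium to a final 1 µM, tested in duplicate wells. Exposure 72 h at 37 °C, 5% CO₂. MTT (5 mg/mL, 10 µL) added for 4 h. Lysis in 10% SDS / 5% isopropanol / 0.012 N HCl, then OD read at 580–680 nm.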

DU-145 = experiment: Cytotoxicity against human DU145 cells at 1 uM after 72 hrs by MTT assay; format: functional; conditions: DU-145, 72 h, read-out: GI; outline: as §1
HT-29 = experiment: Cytotoxicity against human HT-29 cells at 1 uM after 72 hrs by MTT assay; format: functional; conditions: HT-29, 72 h, read-out: GI; outline: as §1
A-375 = experiment: Cytotoxicity against human A375 cells at 1 uM after 72 hrs by MTT assay; format: functional; conditions: A-375, 72 h, read-out: GI
Outline: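 Cells plated at 2000–5000/well, attached overnight at 37 °C. DMSO stocks (100 mM) serially diluted in medium to a final 1 µM, tested in duplicate wells. MTT (5 mg/mL, 10 µL) added for 4 h. Lysis in 10% SDS / 5% isopropanol / 0.012 N HCl, then OD read at 580–680 nm.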

MCF7 [4] = experiment: Cytotoxicity against human MCF7 cells at 1 uM after 72 hrs by MTT assay; format: functional; conditions: MCF7, 72 h, read-out: GI; outline: as §1
NCI-H460 = experiment: Cytotoxicity against human NCI-H460 cells at 1 uM after 72 hrs by MTT assay; format: functional; conditions: NCI-H460, 72 h, read-out: GI; outline: as §1
HeLa = experiment: Cytotoxicity against human HeLa cells at 1 uM after 72 hrs by MTT assay; format: functional; conditions: read-out: GI; outline: as §1
A2780 = experiment: Cytotoxicity against human A2780 cells at 1 uM after 72 hrs by MTT assay; format: functional; conditions: A2780, 72 h, read-out: GI; outline: as §1
MCF7 [5] = experiment: Cytotoxicity against human MCF7 cells after 72 hrs by MTT assay; format: functional, cell-based; conditions: MCF7, 72 h
Outline: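 MCF-7 cells exposed to compound for 72 h and read by MTT. At least six replicate wells per assay, run on three separate occasions. IC₅₀ given as mean with standard deviation.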

MDR1 [6] = experiment: Efflux ratio of apparent permeability from basolateral to apical side over apical to basolateral side in MDCK cells expressing MDR1 at 5 uM after 90 mins; format: ADME, cell-based, Canis lupus familiaris; conditions: dog
Outline: (§2)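 MDCK-MDR1 monolayers grown on polycarbonate filter Transwells, confluent 5 days after seeding, TEER >1000 Ω·cm² before use. MDCK-WT cells plated at 5.0 × 10⁴ cells/well and used after 6 days at TEER >200 Ω·cm². Transport run at 37 °C in HBSS pH 7.4 for 90 min, in both directions. Lucifer yellow permeability and TEER change served as monolayer integrity checks. Efflux ratio = Papp(B–A)/Papp(A–B).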

MDR1 [7] = experiment: Apparent permeability from basolateral to apical side in MDCK cells expressing MDR1 at 5 uM after 90 mins; format: ADME, cell-based, Canis lupus familiaris; conditions: dog; outline: as §2
MDR1 [8] = experiment: Apparent permeability from apical to basolateral side in MDCK cells expressing MDR1 at 5 uM after 90 mins; format: ADME, cell-based, Canis lupus familiaris; conditions: dog; outline: as §2
[9] = Efflux ratio of apparent permeability from basolateral to apical side over apical to basolateral side in wild-type MDCK cells at 5 uM after 90 mins; format: ADME, cell-based, Canis lupus familiaris; conditions: dog; outline: as §2
[10] = Apparent permeability from basolateral to apical side in wild-type MDCK cells at 5 uM after 90 mins; format: ADME, cell-based, Canis lupus familiaris; conditions: dog; outline: as §2
[11] = Apparent permeability from apical to basolateral side in wild-type MDCK cells at 5 uM after 90 mins; format: ADME, cell-based, Canis lupus familiaris; conditions: dog; outline: as §2

| Compound | efflux ratio at 1.5 h, 10 µM [1] | Papp B→A at 1.5 h, 10 µM [2] [×10⁻⁶ cm/s] | Papp A→B at 1.5 h, 10 µM [3] [×10⁻⁶ cm/s] | inhibition of growth at 1 µM (HL-60) [%] | inhibition of growth at 1 µM (DU-145) [%] | inhibition of growth at 1 µM (HT-29) [%] | inhibition of growth at 1 µM (A-375) [%] | inhibition of growth at 1 µM (MCF7 [4]) [%] | inhibition of growth at 1 µM (NCI-H460) [%] | inhibition of growth at 1 µM (HeLa) [%] | inhibition of growth at 1 µM (A2780) [%] | pIC50 (MCF7 [5]) | efflux ratio at 1.5 h, 5 µM (MDR1 [6]) | Papp B→A at 1.5 h, 5 µM (MDR1 [7]) [×10⁻⁶ cm/s] | Papp A→B at 1.5 h, 5 µM (MDR1 [8]) [×10⁻⁶ cm/s] | efflux ratio at 1.5 h, 5 µM [9] | Papp B→A at 1.5 h, 5 µM [10] [×10⁻⁶ cm/s] | Papp A→B at 1.5 h, 5 µM [11] [×10⁻⁶ cm/s] |
| --- | --- | --- | --- | --- | --- | --- | --- | --- | --- | --- | --- | --- | --- | --- | --- | --- | --- | --- |
| CO[C@H]1C(=O)[C@@]2(C)[C@H]([C@H](OC(=O)c3ccccc3)[C@]34OC(=O)O[C@H]3[C@H](OC(=O)[C@H](O)[C@@H](NC(=O)OC(C)(C)C)c3ccccc3)C(C)=C1C4(C)C)[C@]1(OC(C)=O)CO[C@@H]1C[C@@H]2O | 51 | 44.7 | 0.88 | 97.5 | 86.8 | 86.6 | 92.5 | 87.1 | 82.7 | 100 | 95 |  |  |  |  |  |  |  |
| CO[C@H]1C(=O)[C@]2(C)[C@@H](OC(=O)N(C)C)C[C@H]3OC[C@@]3(OC(C)=O)[C@H]2[C@H](OC(=O)c2ccccc2)[C@]23OC(=O)O[C@H]2[C@H](OC(=O)[C@H](O)[C@H](CC(C)C)NC(=O)OC(C)(C)C)C(C)=C1C3(C)C | 2.39 | 5.74 | 2.4 |  |  |  |  |  |  |  |  | 7.67 |  |  |  |  |  |  |
| COC(=O)O[C@H]1C(=O)[C@]2(C)[C@@H](OC)C[C@H]3OC[C@@]3(OC(C)=O)[C@H]2[C@H](OC(=O)c2ccccc2)[C@]2(O)C[C@H](OC(=O)[C@H](O)[C@H](CC(C)C)NC(=O)OC(C)(C)C)C(C)=C1C2(C)C |  | 33.3 | 8.87 |  |  |  |  |  |  | 99.7 |  | 8.54 |  |  |  |  |  |  |
| CO[C@H]1C[C@H]2OC[C@@]2(OC(C)=O)[C@H]2[C@H](OC(=O)c3ccccc3)[C@]3(O)C[C@H](OC(=O)[C@H](O)[C@@H](NC(=O)OC(C)(C)C)c4ccccc4)C(C)=C([C@@H](OC(=O)N(C)C)C(=O)[C@]12C)C3(C)C | 4.08 | 33.1 | 8.11 | 97.2 | 84.8 | 87.9 | 87.7 | 93.5 | 83.3 | 99.8 | 94.8 | 8.80 |  |  |  |  |  |  |
| C[C@H]1O[C@@H](O[C@H]2[C@@H](O)C[C@H](O[C@H]3[C@@H](O)C[C@H](O[C@H]4CC[C@@]5(C)[C@H](CC[C@@H]6[C@@H]5C[C@@H](O)[C@]5(C)[C@@H](C7=CC(=O)OC7)CC[C@]65O)C4)O[C@@H]3C)O[C@@H]2C)C[C@H](O)[C@@H]1O [DIGOXIN] |  |  |  |  |  |  |  |  |  |  |  |  | 65.5 | 12.4 | 0.19 | 22.7 | 8.06 | 0.35 |
| CO[C@H]1C(=O)[C@]2(C)CC[C@H]3OC[C@@]3(OC(C)=O)[C@H]2[C@H](OC(=O)c2ccccc2)[C@]2(O)C[C@H](OC(=O)[C@H](O)[C@H](CC(C)C)NC(=O)OC(C)(C)C)C(C)=C1C2(C)C | 5.12 | 38.6 | 7.17 |  |  |  |  |  |  | 99.3 |  | 8.51 |  |  |  |  |  |  |
| COC(=O)O[C@H]1C[C@H]2OC[C@@]2(OC(C)=O)[C@H]2[C@H](OC(=O)c3ccccc3)[C@]3(O)C[C@H](OC(=O)[C@H](O)[C@@H](NC(=O)OC(C)(C)C)c4ccccc4)C(C)=C([C@@H](OC)C(=O)[C@]12C)C3(C)C | 5.23 | 38.8 | 6.97 | 97 | 88.5 | 89.7 | 97.4 | 103 | 89.5 | 102 | 96.4 | 8.30 |  |  |  |  |  |  |
